Data reported in ChEMBL document CHEMBL2203025, “6,7-Dihydroxy-1-oxoisoindoline-4-sulfonamide-containing HIV-1 integrase inhibitors” (Bioorg Med Chem Lett, 2012).

Key:
[1] = biological target: T1, Human immunodeficiency virus type 1 integrase (Human immunodeficiency virus 1, UniProt Q7ZJM1); experiment: Inhibition of HIV1 recombinant integrase strand transfer activity using [32P]-labeled oligonucleotide a substrate after 30 mins by electrophoretic analysis
Outline: (§1)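 Gel-based IN assay run in vitro with Mg2+ as cofactor. IC50 values were determined separately for the 3'-processing and strand transfer reactions.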

[2] = biological target: T1, Human immunodeficiency virus type 1 integrase; experiment: Inhibition of HIV1 recombinant integrase 3' processing activity using [32P]-labeled oligonucleotide a substrate after 30 mins by electrophoretic analysis; outline: as §1
[3] = system: Human immunodeficiency virus 1; experiment: Antiviral activity against HIV1 expressing wild type integrase infected in HOS cells; type: functional, organism-based; settings: Human immunodeficiency virus 1, HOS
Outline: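 HOS cells infected with a lentiviral vector carrying wild-type IN; EC50 from the infected cells.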

[4] = Selectivity index, ratio of CC50 for human HOS cells to EC50 for HIV1 expressing wild type integrase; type: toxicity, cell-based; settings: read-out: Ratio CC50/EC50
[5] = system: HOS; experiment: Cytotoxicity against human HOS cells assessed as reduction in ATP level; type: cell-based
[6] = system: Human immunodeficiency virus 1; experiment: Ratio of EC50 for HIV1 expressing integrase Y143R mutant to EC50 for HIV1 expressing wild type integrase; type: functional

T1 sequence (Q7ZJM1 whole entry): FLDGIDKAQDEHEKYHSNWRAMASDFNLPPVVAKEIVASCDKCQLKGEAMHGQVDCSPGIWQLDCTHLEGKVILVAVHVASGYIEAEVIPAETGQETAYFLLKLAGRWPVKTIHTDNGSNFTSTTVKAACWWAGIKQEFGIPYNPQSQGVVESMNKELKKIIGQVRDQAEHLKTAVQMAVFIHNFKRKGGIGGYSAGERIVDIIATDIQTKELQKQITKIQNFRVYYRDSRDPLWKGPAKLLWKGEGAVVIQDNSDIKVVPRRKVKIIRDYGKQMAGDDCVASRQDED

Row | SMILES | IC50 [1] | IC50 [2] | EC50 [3] | selectivity ratio [4] | CC50 [5] | Ratio EC50 [6]
1 | CN(C)CCCNS(=O)(=O)c1cc(O)c(O)c2c1CN(Cc1ccc(F)c(Cl)c1)C2=O | 0.24 µM | 15.9 µM |  |  |  | 
2 | CN(C)S(=O)(=O)c1c(O)c(O)c(O)c2c1CN(Cc1ccc(F)c(Cl)c1)C2=O | 0.26 µM | 7.6 µM | 0.159 µM | 29 | 4.6 µM | 2
3 | CN(C)S(=O)(=O)c1ccc(-c2c(O)c(O)c3c(c2S(=O)(=O)N(C)C)CN(Cc2ccc(F)c(Cl)c2)C3=O)cc1 | 0.25 µM | 35.2 µM | 0.132 µM | 21 | 2.8 µM | 4
4 | Cc1cc2c(c(O)c1O)C(=O)N(Cc1ccc(F)c(Cl)c1)C2 | 11.5 µM | > 111 µM |  |  |  | 
5 | CCCCc1cc2c(c(O)c1O)C(=O)N(Cc1ccc(F)c(Cl)c1)C2 | 6.8 µM | > 111 µM |  |  |  | 
6 | CC(C)c1cc2c(c(O)c1O)C(=O)N(Cc1ccc(F)c(Cl)c1)C2 | 5.4 µM | > 111 µM |  |  |  | 
7 | O=C1c2c(cc(-c3ccccc3)c(O)c2O)CN1Cc1ccc(F)c(Cl)c1 | 0.87 µM | > 111 µM |  |  |  | 
8 | O=C1c2c(cc(O)c(O)c2O)CN1Cc1ccc(F)c(Cl)c1 | 1.5 µM | 36 µM |  |  |  | 
9 | CN(C)S(=O)(=O)c1ccc(-c2cc3c(c(O)c2O)C(=O)N(Cc2ccc(F)c(Cl)c2)C3)cc1 | 0.4 µM | > 111 µM |  |  |  | 
10 | CNS(=O)(=O)c1cc(O)c(O)c2c1CN(Cc1ccc(F)c(Cl)c1)C2=O | 0.12 µM | 17.5 µM | 0.04 µM | 108 | 4.3 µM | 1
11 | CCN(CC)S(=O)(=O)c1cc(O)c(O)c2c1CN(Cc1ccc(F)c(Cl)c1)C2=O | 0.054 µM | 9.5 µM | 0.017 µM | 494 | 8.4 µM | 3
12 | O=C1c2c(O)c(O)cc(S(=O)(=O)NCCCBr)c2CN1Cc1ccc(F)c(Cl)c1 | 0.11 µM | 14.7 µM | 0.093 µM | 49 | 4.6 µM | 1
13 | O=C1c2c(O)c(O)cc(S(=O)(=O)NCCN3CCOCC3)c2CN1Cc1ccc(F)c(Cl)c1 | 0.32 µM | 30.2 µM |  |  |  | 
14 | O=C1c2c(O)c(O)cc(S(=O)(=O)NCCN3CCNCC3)c2CN1Cc1ccc(F)c(Cl)c1 | 0.31 µM | 19.3 µM |  |  |  | 
15 | O=C1c2c(O)c(O)cc(S(=O)(=O)NCc3ccccn3)c2CN1Cc1ccc(F)c(Cl)c1 | 0.37 µM | 23 µM |  |  |  | 
16 | CN1CCN(S(=O)(=O)c2cc(O)c(O)c3c2CN(Cc2ccc(F)c(Cl)c2)C3=O)CC1 | 0.4 µM | 23 µM | 0.043 µM | 144 | 6.2 µM | 1
17 | NCCN1CCN(S(=O)(=O)c2cc(O)c(O)c3c2CN(Cc2ccc(F)c(Cl)c2)C3=O)CC1 | 0.19 µM | 21.2 µM |  |  |  | 
18 | O=C1c2c(O)c(O)cc(S(=O)(=O)N3CCOCC3)c2CN1Cc1ccc(F)c(Cl)c1 | 0.047 µM | 6.8 µM | 0.022 µM | 241 | 5.3 µM | 2
19 | O=C(O)CNS(=O)(=O)c1cc(O)c(O)c2c1CN(Cc1ccc(F)c(Cl)c1)C2=O | 0.08 µM | 11.7 µM | 0.929 µM | 115 | 107 µM | 3
20 | CN(CC(=O)O)S(=O)(=O)c1cc(O)c(O)c2c1CN(Cc1ccc(F)c(Cl)c1)C2=O | 0.058 µM | 6.9 µM | 0.14 µM | 680 | 95.2 µM | 2
21 | Cc1c(O)c(O)c2c(c1S(=O)(=O)N(C)C)CN(Cc1ccc(F)c(Cl)c1)C2=O | 2.8 µM | 49.7 µM | 0.322 µM | 20 | 6.3 µM | 2
22 | CCCCc1c(O)c(O)c2c(c1S(=O)(=O)N(C)C)CN(Cc1ccc(F)c(Cl)c1)C2=O | 2.3 µM | > 111 µM | 3.8 µM | 2 | 7 µM | 1
23 | CC(C)c1c(O)c(O)c2c(c1S(=O)(=O)N(C)C)CN(Cc1ccc(F)c(Cl)c1)C2=O | 0.19 µM | > 111 µM | 3.6 µM | 3 | 12.1 µM | 
24 | CC(C)c1c(O)c(O)c2c(c1S(=O)(=O)N1CCOCC1)CN(Cc1ccc(F)c(Cl)c1)C2=O | 0.41 µM | > 111 µM | 3.4 µM | 2 | 5.9 µM | 4
25 | O=C1c2c(ccc(O)c2O)CN1Cc1ccc(F)c(Cl)c1 |  |  | 0.447 µM | 12 |  | 1
